Test results published in ChEMBL document CHEMBL3774346, “Rational design, synthesis and biological evaluation of 1,3,4-oxadiazole pyrimidine derivatives as novel pyruvate dehydrogenase complex E1 inhibitors” (Bioorg Med Chem, 2016).

test system: not listed separately; assay: Inhibition of Escherichia coli PDHc-E1 E522A mutant expressed in Escherichia coli TB1 using sodium pyruvate as substrate and ThDP after 3 mins by 2,6-DCPIP based microplate reader method
Outline: (§1)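 Point mutants were made by PCR mutagenesis on a pMAL-c2x-PDHc-E1 template, DpnI-digested and passed through DH5α. […] Assays used 7.1 µM enzyme, 50 mM K3PO4 pH 7.2, 2.0 mM pyruvate and 0.8 mM DCPIP, with 3 min preincubation at 37 °C and ThDP (0–200 µM) start. A600 was read and IC50 taken by Hill fit.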

| IC50 [µM] | SMILES |
| --- | --- |
| 10.8 | CNc1nc(C(F)(F)F)c(-c2nnc(SCc3cn(Cc4cnc(C)nc4N)nn3)o2)s1 |

test system: Alternaria solani; assay: Antifungal activity against Alternaria solani at 100 ug/ml; format: functional

| SMILES | inhibition at 100 µg/mL [%] |
| --- | --- |
| Cc1ncc(Cn2cc(CSc3nnc(-c4cc([N+](=O)[O-])cc([N+](=O)[O-])c4)o3)nn2)c(N)n1 | 30 |
| Cc1ncc(Cn2cc(CSc3nnc(-c4ccc(C(F)(F)F)cc4)o3)nn2)c(N)n1 | 35 |
| Cc1ncc(Cn2cc(CSc3nnc(-c4sc(N)nc4C)o3)nn2)c(N)n1 | 56 |
| CNc1nc(C)c(-c2nnc(SCc3cn(Cc4cnc(C)nc4N)nn3)o2)s1 | 44 |
| Cc1ncc(Cn2cc(CSc3nnc(-c4ccc([N+](=O)[O-])cc4Cl)o3)nn2)c(N)n1 | 35 |
| CNc1nc(C(F)(F)F)c(-c2nnc(SCc3cn(Cc4cnc(C)nc4N)nn3)o2)s1 | 41 |

molecular target: T1, Pyruvate dehydrogenase E1 component subunit alpha, somatic form, mitochondrial (Sus scrofa) (UniProt P29804); assay: Inhibition of pig heart PDHc-E1 using sodium pyruvate as substrate at 100 uM after 3 mins by 2,6-DCPIP based microplate reader method
T1 sequence (whole entry): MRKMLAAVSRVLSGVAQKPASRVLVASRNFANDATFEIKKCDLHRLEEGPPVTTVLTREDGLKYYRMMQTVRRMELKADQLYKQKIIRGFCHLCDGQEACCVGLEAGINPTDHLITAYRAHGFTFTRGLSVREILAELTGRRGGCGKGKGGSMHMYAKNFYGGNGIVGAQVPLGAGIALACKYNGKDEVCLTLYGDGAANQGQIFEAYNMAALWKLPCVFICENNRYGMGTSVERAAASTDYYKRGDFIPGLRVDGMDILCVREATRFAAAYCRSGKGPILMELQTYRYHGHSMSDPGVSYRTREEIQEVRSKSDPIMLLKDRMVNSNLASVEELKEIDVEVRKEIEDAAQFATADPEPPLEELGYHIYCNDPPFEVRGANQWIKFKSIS

| inhibition [%] | SMILES |
| --- | --- |
| 27.1 | Cc1ncc(Cn2cc(CSc3nnc(-c4sc(N)nc4C)o3)nn2)c(N)n1 |
| 15.6 | CNc1nc(C)c(-c2nnc(SCc3cn(Cc4cnc(C)nc4N)nn3)o2)s1 |
| 26.1 | CNc1nc(C(F)(F)F)c(-c2nnc(SCc3cn(Cc4cnc(C)nc4N)nn3)o2)s1 |

test system: Escherichia coli; assay: Selectivity index, ratio of IC50 for Escherichia coli PDHc-E1 H106A mutant to IC50 for Escherichia coli WT PDHc-E1

| Ratio IC50 | SMILES |
| --- | --- |
| 11 | CNc1nc(C(F)(F)F)c(-c2nnc(SCc3cn(Cc4cnc(C)nc4N)nn3)o2)s1 |

test system: Escherichia coli; assay: Inhibition of Escherichia coli PDHc-E1 expressed in Escherichia coli TB1 at 100 uM using sodium pyruvate as substrate after 3 mins by 2,6-DCPIP based microplate reader method

| inhibition [%] | SMILES |
| --- | --- |
| 100 | Cc1ncc(Cn2cc(CSc3nnc(-c4sc(N)nc4C)o3)nn2)c(N)n1 |
| 100 | CNc1nc(C)c(-c2nnc(SCc3cn(Cc4cnc(C)nc4N)nn3)o2)s1 |
| 100 | CNc1nc(C(F)(F)F)c(-c2nnc(SCc3cn(Cc4cnc(C)nc4N)nn3)o2)s1 |

test system: Colletotrichum orbiculare; assay: Antifungal activity against Colletotrichum orbiculare at 100 ug/ml; format: functional

| SMILES | inhibition at 100 µg/mL [%] |
| --- | --- |
| Cc1ncc(Cn2cc(CSc3nnc(-c4cc([N+](=O)[O-])cc([N+](=O)[O-])c4)o3)nn2)c(N)n1 | 33 |
| Cc1ncc(Cn2cc(CSc3nnc(-c4ccc(C(F)(F)F)cc4)o3)nn2)c(N)n1 | 45 |
| Cc1ncc(Cn2cc(CSc3nnc(-c4sc(N)nc4C)o3)nn2)c(N)n1 | 24 |
| CNc1nc(C)c(-c2nnc(SCc3cn(Cc4cnc(C)nc4N)nn3)o2)s1 | 26 |
| Cc1ncc(Cn2cc(CSc3nnc(-c4ccc([N+](=O)[O-])cc4Cl)o3)nn2)c(N)n1 | 38 |
| CNc1nc(C(F)(F)F)c(-c2nnc(SCc3cn(Cc4cnc(C)nc4N)nn3)o2)s1 | 36 |

test system: Rhizoctonia solani; assay: Antifungal activity against Rhizoctonia solani at 100 ug/ml; format: functional

| SMILES | inhibition at 100 µg/mL [%] |
| --- | --- |
| Cc1ncc(Cn2cc(CSc3nnc(-c4cc([N+](=O)[O-])cc([N+](=O)[O-])c4)o3)nn2)c(N)n1 | 30 |
| Cc1ncc(Cn2cc(CSc3nnc(-c4ccc(C(F)(F)F)cc4)o3)nn2)c(N)n1 | 0 |
| Cc1ncc(Cn2cc(CSc3nnc(-c4sc(N)nc4C)o3)nn2)c(N)n1 | 11 |
| CNc1nc(C)c(-c2nnc(SCc3cn(Cc4cnc(C)nc4N)nn3)o2)s1 | 11 |
| Cc1ncc(Cn2cc(CSc3nnc(-c4ccc([N+](=O)[O-])cc4Cl)o3)nn2)c(N)n1 | 46 |
| CNc1nc(C(F)(F)F)c(-c2nnc(SCc3cn(Cc4cnc(C)nc4N)nn3)o2)s1 | 14 |

test system: not listed separately; assay: Inhibition of Escherichia coli PDHc-E1 M194A mutant expressed in Escherichia coli TB1 using sodium pyruvate as substrate and ThDP after 3 mins by 2,6-DCPIP based microplate reader method; outline: as §1

| IC50 [µM] | SMILES |
| --- | --- |
| 19.1 | CNc1nc(C(F)(F)F)c(-c2nnc(SCc3cn(Cc4cnc(C)nc4N)nn3)o2)s1 |

test system: Botrytis cinerea; assay: Antifungal activity against Botrytis cinerea at 100 ug/ml; format: functional

| SMILES | inhibition at 100 µg/mL [%] |
| --- | --- |
| Cc1ncc(Cn2cc(CSc3nnc(-c4cc([N+](=O)[O-])cc([N+](=O)[O-])c4)o3)nn2)c(N)n1 | 41 |
| Cc1ncc(Cn2cc(CSc3nnc(-c4ccc(C(F)(F)F)cc4)o3)nn2)c(N)n1 | 45 |
| Cc1ncc(Cn2cc(CSc3nnc(-c4sc(N)nc4C)o3)nn2)c(N)n1 | 31 |
| CNc1nc(C)c(-c2nnc(SCc3cn(Cc4cnc(C)nc4N)nn3)o2)s1 | 31 |
| Cc1ncc(Cn2cc(CSc3nnc(-c4ccc([N+](=O)[O-])cc4Cl)o3)nn2)c(N)n1 | 54 |
| CNc1nc(C(F)(F)F)c(-c2nnc(SCc3cn(Cc4cnc(C)nc4N)nn3)o2)s1 | 50 |

test system: not listed separately; assay: Inhibition of Escherichia coli PDHc-E1 expressed in Escherichia coli TB1 using sodium pyruvate as substrate and ThDP after 3 mins by 2,6-DCPIP based microplate reader method
Outline: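 The enzyme (7.1 µM) was preincubated 3 min at 37 °C with varied inhibitor in 50 mM K3PO4 pH 7.2, 2.0 mM pyruvate and 0.8 mM 2,6-DCPIP. ThDP (0–200 µM) started the reaction, read as A600 decrease. IC50 came from a Hill fit of initial rates.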

| SMILES | IC50 [µM] |
| --- | --- |
| Cc1ncc(Cn2cc(CSc3nnc(-c4cc([N+](=O)[O-])cc([N+](=O)[O-])c4)o3)nn2)c(N)n1 | 8.61 |
| Cc1ncc(Cn2cc(CSc3nnc(-c4ccc(C(F)(F)F)cc4)o3)nn2)c(N)n1 | 15.9 |
| Cc1ncc(Cn2cc(CSc3nnc(-c4ccc([N+](=O)[O-])cc4Cl)o3)nn2)c(N)n1 | 12.8 |

Molecules with a lower IC50, results first:

| IC50 [µM] | SMILES |
| --- | --- |
| 4.36 | Cc1ncc(Cn2cc(CSc3nnc(-c4sc(N)nc4C)o3)nn2)c(N)n1 |
| 6.62 | CNc1nc(C)c(-c2nnc(SCc3cn(Cc4cnc(C)nc4N)nn3)o2)s1 |
| 0.97 | CNc1nc(C(F)(F)F)c(-c2nnc(SCc3cn(Cc4cnc(C)nc4N)nn3)o2)s1 |

test system: not listed separately; assay: Inhibition of Escherichia coli PDHc-E1 E571A mutant expressed in Escherichia coli TB1 using sodium pyruvate as substrate and ThDP after 3 mins by 2,6-DCPIP based microplate reader method; outline: as §1

| IC50 [µM] | SMILES |
| --- | --- |
| 5.02 | CNc1nc(C(F)(F)F)c(-c2nnc(SCc3cn(Cc4cnc(C)nc4N)nn3)o2)s1 |

test system: not listed separately; assay: Inhibition of Escherichia coli TB1 PDHc-E1 H106A mutant expressed in Escherichia coli TB1 using sodium pyruvate as substrate and ThDP after 3 mins by 2,6-DCPIP based microplate reader method; outline: as §1

| IC50 [µM] | SMILES |
| --- | --- |
| 11.6 | CNc1nc(C(F)(F)F)c(-c2nnc(SCc3cn(Cc4cnc(C)nc4N)nn3)o2)s1 |

test system: not listed separately; assay: Inhibition of Escherichia coli PDHc-E1 V192A mutant expressed in Escherichia coli TB1 using sodium pyruvate as substrate and ThDP after 3 mins by 2,6-DCPIP based microplate reader method; outline: as §1

| IC50 [µM] | SMILES |
| --- | --- |
| 33.2 | CNc1nc(C(F)(F)F)c(-c2nnc(SCc3cn(Cc4cnc(C)nc4N)nn3)o2)s1 |

test system: not listed separately; assay: Inhibition of Escherichia coli TB1 PDHc-E1 K392A mutant expressed in Escherichia coli TB1 using sodium pyruvate as substrate and ThDP after 3 mins by 2,6-DCPIP based microplate reader method; outline: as §1

| IC50 [µM] | SMILES |
| --- | --- |
| 20.4 | CNc1nc(C(F)(F)F)c(-c2nnc(SCc3cn(Cc4cnc(C)nc4N)nn3)o2)s1 |

test system: not listed separately; assay: Inhibition of Escherichia coli PDHc-E1 F602A mutant expressed in Escherichia coli TB1 using sodium pyruvate as substrate and ThDP after 3 mins by 2,6-DCPIP based microplate reader method; outline: as §1

| IC50 [µM] | SMILES |
| --- | --- |
| 5.08 | CNc1nc(C(F)(F)F)c(-c2nnc(SCc3cn(Cc4cnc(C)nc4N)nn3)o2)s1 |

test system: not listed separately; assay: Antibacterial activity against Synechocystis sp. PCC 6803 at 10 uM; format: functional

| SMILES | inhibition at 10 µM [%] |
| --- | --- |
| Cc1ncc(Cn2cc(CSc3nnc(-c4cc([N+](=O)[O-])cc([N+](=O)[O-])c4)o3)nn2)c(N)n1 | 90 |
| Cc1ncc(Cn2cc(CSc3nnc(-c4ccc(C(F)(F)F)cc4)o3)nn2)c(N)n1 | 90 |
| Cc1ncc(Cn2cc(CSc3nnc(-c4sc(N)nc4C)o3)nn2)c(N)n1 | 90 |
| CNc1nc(C)c(-c2nnc(SCc3cn(Cc4cnc(C)nc4N)nn3)o2)s1 | 90 |
| CNc1nc(C(F)(F)F)c(-c2nnc(SCc3cn(Cc4cnc(C)nc4N)nn3)o2)s1 | 90 |

test system: not listed separately; assay: Antibacterial activity against Synechocystis sp. PCC 6803; format: functional

| SMILES | EC50 [µM] |
| --- | --- |
| Cc1ncc(Cn2cc(CSc3nnc(-c4cc([N+](=O)[O-])cc([N+](=O)[O-])c4)o3)nn2)c(N)n1 | 2.33 |
| Cc1ncc(Cn2cc(CSc3nnc(-c4ccc(C(F)(F)F)cc4)o3)nn2)c(N)n1 | 5.35 |
| Cc1ncc(Cn2cc(CSc3nnc(-c4ccc([N+](=O)[O-])cc4Cl)o3)nn2)c(N)n1 | 6.37 |

The remaining lines, values ahead:

| EC50 [µM] | SMILES |
| --- | --- |
| 1.63 | Cc1ncc(Cn2cc(CSc3nnc(-c4sc(N)nc4C)o3)nn2)c(N)n1 |
| 1.51 | CNc1nc(C)c(-c2nnc(SCc3cn(Cc4cnc(C)nc4N)nn3)o2)s1 |
| 0.83 | CNc1nc(C(F)(F)F)c(-c2nnc(SCc3cn(Cc4cnc(C)nc4N)nn3)o2)s1 |

test system: Escherichia coli; assay: Selectivity index, ratio of IC50 for Escherichia coli PDHc-E1 K392A mutant to IC50 for Escherichia coli WT PDHc-E1

| Ratio IC50 | SMILES |
| --- | --- |
| 20 | CNc1nc(C(F)(F)F)c(-c2nnc(SCc3cn(Cc4cnc(C)nc4N)nn3)o2)s1 |
